Data: ChEMBL document CHEMBL3769315 (J Med Chem, 2016)
In brackets after ≈: the same amount, converted by molar mass.

Columns and labels:
Hepatitis C virus [1] = assay: microbe, parasite or virus in culture; format: functional, organism-based, Hepacivirus hominis; conditions: JFH-1, Huh-7.5.1, 48 h
[2] = Cytotoxicity against human Huh7.5.1 cells assessed as ATP level by luminescence analysis; conditions: huh-7
[3] = Selectivity index, ratio of CC50 for human Huh7.5.1 cells infected with HCV JFH-1 virus to EC50 for HCV JFH-1 virus
[4] = (§1) Metabolic stability in rat liver microsomes assessed as half life by LC-MS/MS analysis in presence of NADPH
Hepatitis C virus [5] = assay: Antiviral activity against HCV genotype 2a assessed as inhibition of RNA replication at 10 uM by cell-based replicon assay; format: functional, Hepacivirus hominis
Outline: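 GT 2a subgenomic replicon cells were plated at 10^4/well and incubated overnight. They were then treated with compound (10 μM, or 3.2 or 1 μM for some compounds) for 48 h. Luciferase activity was read and expressed as % of DMSO.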

[6] = test system: Vesicular stomatitis virus; assay: Antiviral activity against Vesicular stomatitis virus G pseudoparticle infected in human Huh7.5.1 cells at 10 uM after 4 hrs by luciferase reporter gene assay; format: functional; conditions: Huh-7, 4 h
Murine leukemia virus = assay: Antiviral activity against Murine leukemia virus pseudoparticle infected in human Huh7.5.1 cells at 10 uM after 4 hrs by luciferase reporter gene assay; format: functional; conditions: Huh-7, 4 h
[7] = Solubility of compound in phosphate buffer at pH 7.4
histamine H1 receptor = histamine H1 receptor (Homo sapiens, UniProt P35367); assay: in vitro; conditions: PathHunter cells
Chain of histamine H1 receptor (P35367 whole entry): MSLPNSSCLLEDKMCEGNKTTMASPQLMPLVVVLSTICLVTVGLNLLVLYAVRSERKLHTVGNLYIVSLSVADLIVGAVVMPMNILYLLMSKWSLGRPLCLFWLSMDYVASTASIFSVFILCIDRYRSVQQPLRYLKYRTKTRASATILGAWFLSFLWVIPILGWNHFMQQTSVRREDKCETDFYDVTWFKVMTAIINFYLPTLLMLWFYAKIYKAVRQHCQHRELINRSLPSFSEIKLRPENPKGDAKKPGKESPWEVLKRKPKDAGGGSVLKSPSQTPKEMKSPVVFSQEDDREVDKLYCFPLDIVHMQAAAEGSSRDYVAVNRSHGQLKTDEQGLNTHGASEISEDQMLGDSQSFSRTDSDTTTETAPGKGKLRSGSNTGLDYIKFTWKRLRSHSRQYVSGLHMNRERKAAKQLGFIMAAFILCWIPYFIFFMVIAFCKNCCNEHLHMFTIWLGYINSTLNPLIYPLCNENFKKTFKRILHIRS

Liver microsome [8] = assay: (§2) Metabolic stability in human liver microsomes assessed as half life by LC-MS/MS analysis in presence of NADPH
Hepatitis C virus [9] = assay: Antiviral activity against HCV genotype 1a pseudoparticle infected in human Huh7.5.1 cells assessed as inhibition of virus entry at 10 uM after 4 hrs by luciferase reporter gene assay; format: functional, Hepacivirus hominis; conditions: subtype 1a, Huh-7, 4 h
Liver microsome [10] = assay: as §1
Hepatitis C virus [11] = assay: microbe, parasite or virus in culture; format: functional, Hepacivirus hominis; conditions: Huh-7, 48 h
[12] = Metabolic stability in mouse liver microsomes assessed as half life by LC-MS/MS analysis in presence of NADPH
Hepatitis C virus [13] = assay: Antiviral activity against HCV genotype 1b pseudoparticle infected in human Huh7.5.1 cells assessed as inhibition of virus entry at 10 uM after 4 hrs by luciferase reporter gene assay; format: functional, Hepacivirus hominis; conditions: Huh-7, 4 h
[14] = as §2
HepG2 = assay: Cytotoxicity against human HepG2 cells assessed as ATP level by luminescence analysis

Structure (SMILES)	EC50 (Hepatitis C virus [1])	CC50 [2]	selectivity ratio [3]	also measured
c1ccc(C(c2ccccc2)c2ccncc2)cc1	> 31.6 µM	65.1 µM	< 2	–
Clc1ccc(C(c2ccc(Cl)cc2)N2CCCCC2)cc1	17.4 µM	69 µM	4	–
CCCCN1CCN([C@H](c2ccccc2)c2ccc(Cl)cc2)CC1	0.195 µM	40.8 µM	209	–
CN1CCN([C@H](c2ccccc2)c2ccc(Cl)cc2)CC1	0.02 µM	37.5 µM	–	–
CCN1CCN([C@H](c2ccccc2)c2ccc(Cl)cc2)CC1	–	37.9 µM	–	half-life [4]: 132 min
CC(C)CN1CCN([C@H](c2ccccc2)c2ccc(Cl)cc2)CC1	0.232 µM	58.2 µM	251	–
OCCOCCN1CCN(C(c2ccc(Cl)cc2)c2ccc(Cl)cc2)CC1	–	–	–	inhibition at 10 µM (Hepatitis C virus [5]): 98.8%; inhibition at 10 µM [6]: 109%; inhibition at 10 µM (Murine leukemia virus): 108%; solubility kinetic [7]: 44.5 µg/mL (≈ 109 µM); inhibition at 2 h, 0.01 µM (histamine H1 receptor): 23.7%; t1/2 (Liver microsome [8]): > 30 min; inhibition at 10 µM (Hepatitis C virus [9]): 71.7%; t1/2 (Liver microsome [10]): 13.7 min; inhibition at 10 µM (Hepatitis C virus [11]): 1.8%; t1/2 [12]: 10 min; inhibition at 10 µM (Hepatitis C virus [13]): 80.8%
FC(F)(F)CN1CCN([C@@H](c2ccccc2)c2ccc(Cl)cc2)CC1	> 31.6 µM	> 100 µM	–	–
CN1CCC(N(c2ccccc2)c2ccccc2)CC1	2.72 µM	56.8 µM	21	–
CCCN1CCN([C@@H](c2ccccc2)c2ccc(Cl)cc2)CC1	0.032 µM	39.7 µM	1240	–
c1ccc(C(c2ccccc2)C2CCNCC2)cc1	0.072 µM	32.5 µM	451	–
CCCN1CCN([C@H](c2ccccc2)c2ccc(Cl)cc2)CC1	0.024 µM	48.5 µM	2020	–
[2H]C([2H])([2H])N1CCN([C@H](c2ccccc2)c2ccc(Cl)cc2)CC1	0.04 µM	46.7 µM	–	–
FC(F)(F)CN1CCN([C@H](c2ccccc2)c2ccc(Cl)cc2)CC1	> 31.6 µM	–	–	–
Clc1ccc([C@H](c2ccccc2)N2CCN(C3CCCC3)CC2)cc1	0.019 µM	30.4 µM	1600	–
CC(=O)N1CCN([C@@H](c2ccccc2)c2ccc(Cl)cc2)CC1	22 µM	91.3 µM	4	–
Clc1ccc([C@H](c2ccccc2)N2CCN(C3CCCCC3)CC2)cc1	0.177 µM	12.3 µM	69	–
CN1CCC(N(c2ccccc2)c2ccc(OC(C)(C)C)cc2)CC1	0.354 µM	78.7 µM	222	–
CCCCN1CCN([C@@H](c2ccccc2)c2ccc(Cl)cc2)CC1	0.042 µM	31.1 µM	740	–
[2H]C([2H])([2H])N1CCN([C@@H](c2ccccc2)c2ccc(Cl)cc2)CC1	0.063 µM	77.9 µM	–	–

Structure (SMILES)	EC50 (Hepatitis C virus [1])	CC50 [2]	selectivity ratio [3]	also measured
CCN1CCN(C2c3ccccc3-c3ccc(Br)cc32)CC1 (stereo unspecified)	1.68 µM	53.1 µM	32	–
CC(C)N1CCN([C@@H](c2ccccc2)c2ccc(Cl)cc2)CC1	0.013 µM	32.4 µM	2490	–
CCN1CCN(C(c2ccc(Cl)cc2)c2ccc(Cl)cc2)CC1	–	–	–	inhibition at 10 µM (Hepatitis C virus [5]): 128%; inhibition at 10 µM [6]: 110%; inhibition at 10 µM (Murine leukemia virus): 96.5%; solubility kinetic [7]: 17.7 µg/mL (≈ 50.7 µM); inhibition at 2 h, 0.01 µM (histamine H1 receptor): 31.7%; half-life [14]: 30 min; inhibition at 10 µM (Hepatitis C virus [9]): 76.6%; t1/2 (Liver microsome [10]): 2.2 min; inhibition at 10 µM (Hepatitis C virus [11]): 10.1%; t1/2 [12]: 12.6 min; inhibition at 10 µM (Hepatitis C virus [13]): 108%; CC50 (HepG2): 56 µM
[2H]C([2H])([2H])CN1CCN([C@@H](c2ccccc2)c2ccc(Cl)cc2)CC1	–	71.3 µM	–	–
COc1ccc(CN2CCN([C@@H](c3ccccc3)c3ccc(Cl)cc3)CC2)c(OC)c1	0.456 µM	38.4 µM	84	–
Clc1ccc([C@@H](c2ccccc2)N2CCNCC2)cc1	0.032 µM	12.5 µM	391	–
[2H]C([2H])([2H])CN1CCN([C@H](c2ccccc2)c2ccc(Cl)cc2)CC1	–	81.5 µM	–	half-life [4]: 174 min
Clc1ccc(C(c2ccc(Cl)cc2)N2CCOCC2)cc1	29.7 µM	62.1 µM	2	–
CC(C)CN1CCN([C@@H](c2ccccc2)c2ccc(Cl)cc2)CC1	0.102 µM	51.7 µM	507	–
NC(=O)COCCN1CCN(C(c2ccccc2)c2ccc(Cl)cc2)CC1 (racemic)	0.103 µM	> 100 µM	> 910	–
O=C1c2ccccc2C(=O)N1CCOCCN1CCN(C(c2ccccc2)c2ccc(Cl)cc2)CC1 (racemic)	1.54 µM	> 100 µM	> 65	–
CC(C)(C)OC(=O)NCCOCCOCCOCCOCCN1CCN(C(c2ccccc2)c2ccc(Cl)cc2)CC1 (racemic)	0.199 µM	19 µM	95	–
CC(=O)NCCOCCOCCOCCOCCN1CCN(C(c2ccccc2)c2ccc(Cl)cc2)CC1 (racemic)	0.17 µM	> 100 µM	> 588	–
NCCOCCOCCOCCOCCN1CCN(C(c2ccccc2)c2ccc(Cl)cc2)CC1 (racemic)	–	12.2 µM	–	inhibition at 10 µM (Hepatitis C virus [5]): 63.6%; inhibition at 10 µM [6]: 99.8%; inhibition at 10 µM (Murine leukemia virus): 117%; solubility kinetic [7]: 46 µg/mL (≈ 90.9 µM); inhibition at 2 h, 0.01 µM (histamine H1 receptor): 54.1%; t1/2 (Liver microsome [8]): 26.2 min; inhibition at 10 µM (Hepatitis C virus [9]): 95.8%; t1/2 (Liver microsome [10]): 11.7 min; inhibition at 10 µM (Hepatitis C virus [11]): 1.4%; t1/2 [12]: 29.1 min; inhibition at 10 µM (Hepatitis C virus [13]): 91.7%; CC50 (HepG2): 12.6 µM
O=C(O)COCCN1CCN(C(c2ccccc2)c2ccc(Cl)cc2)CC1 (racemic) [CETIRIZINE]	> 31.6 µM	–	–	–
CN1CCN(C(c2ccccc2)c2ccc(Cl)cc2)CC1 (racemic) [CHLORCYCLIZINE]	0.44 µM	49.8 µM	–	inhibition at 10 µM (Hepatitis C virus [5]): 102%; inhibition at 10 µM [6]: 105%; inhibition at 10 µM (Murine leukemia virus): 124%; inhibition at 2 h, 0.01 µM (histamine H1 receptor): 16%; t1/2 (Liver microsome [8]): 113 min; inhibition at 10 µM (Hepatitis C virus [9]): 92.5%; t1/2 (Liver microsome [10]): 4.6 min; inhibition at 10 µM (Hepatitis C virus [11]): 24.9%; t1/2 [12]: 36 min; inhibition at 10 µM (Hepatitis C virus [13]): 120%
CN1CCCN(C(c2ccccc2)c2ccc(Cl)cc2)CC1 (racemic) [HOMOCHLORCYCLIZINE]	0.057 µM	12.8 µM	225	–
OCCOCCN1CCN(C(c2ccccc2)c2ccc(Cl)cc2)CC1 (racemic) [HYDROXYZINE]	0.032 µM	42.6 µM	1330	–
Clc1ccc(C(c2ccccc2)N2CCNCC2)cc1 (racemic) [NORCHLORCYCLIZINE]	0.035 µM	10.4 µM	297	–
